Hits are enriched below; roughly 1.9% of the tested compounds scored in any of these assays.
Rpn11 inh: inhibitors of human proteasome Rpn11. 360,000 tested, 0.59% active. human 26S proteasome, Ub4-pepOG fluorescence polarization; 20S core pre-blocked with epoxomicin. O00487. AID 588493. inhibition, % at 20 µM;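 active = inhibition at 20 µM, scaled to each plate's controls, above about 33%, limit read from the data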
Rin1 Abl inh: human Rin1-Abl interaction inhibition; TR-FRET Rin1/Abl binding, biochemical; inhibition, % at 7.35 µM; 360,000 tested, 0.4% active; AID 588664; P00519+Q13671; in the data active = inhibition above about 5%, passing the limit was not always enough
XiGFP reactiv: activators of X-chromosome reactivation in mouse fibroblasts | AID 743238 | 360,000 tested, 0.055% active | activation, % at 7.58 µM | XiGFP mouse fibroblasts, % GFP-positive cells imaging, 3 d; cells co-treated with 5-aza-dC sensitizer; scaled so ellipticine positive control = 100%;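 active = mean normalized replicate activation at least 10% and every replicate at or above 10%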
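System: SV40-immortalized XiGFP fibroblast cells, line 68-5-11 / Incubation: 3-day compound exposure, then 15 min fixation at room temperature / Compound: single concentration per compound, delivered by pin transfer / Buffer or medium: DMEM plus 5-aza-dC sensitizer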
NadD block: inhibitors of Staphylococcus aureus NadD | purified NadD enzyme, colorimetric absorbance read-out | inhibition, % at 20 µM | 360,000 tested, 0.78% active | AID 602399; in the data active = inhibition above about 26%
ABHD5 PLIN5 PPI: inhibitors of human ABHD5-perilipin-5 interaction | AID 602281 | Split G. princeps luciferase complementation, luminescence, 4 h | 360,000 tested, 0.78% active | inhibition, % at 4 µM | Q00G26+Q8WTS1;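 active = inhibition above the mean inhibition across every tested compound plus 3 SD, cut at about 22% in these data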
Target sequence (Q00G26 whole entry, looked up): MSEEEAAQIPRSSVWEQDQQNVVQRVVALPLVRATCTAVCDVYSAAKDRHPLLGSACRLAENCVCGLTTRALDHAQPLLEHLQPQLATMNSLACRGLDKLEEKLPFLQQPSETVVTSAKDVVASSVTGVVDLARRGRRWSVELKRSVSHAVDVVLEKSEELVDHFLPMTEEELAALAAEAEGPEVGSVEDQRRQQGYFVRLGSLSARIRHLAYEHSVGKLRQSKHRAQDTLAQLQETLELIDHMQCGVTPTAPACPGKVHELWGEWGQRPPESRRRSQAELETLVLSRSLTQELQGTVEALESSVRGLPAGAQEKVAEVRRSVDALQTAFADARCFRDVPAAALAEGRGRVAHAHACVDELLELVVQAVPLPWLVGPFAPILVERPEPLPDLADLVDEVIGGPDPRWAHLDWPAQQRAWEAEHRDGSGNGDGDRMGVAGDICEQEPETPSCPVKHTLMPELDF
Target sequence (Q8WTS1 whole entry, looked up): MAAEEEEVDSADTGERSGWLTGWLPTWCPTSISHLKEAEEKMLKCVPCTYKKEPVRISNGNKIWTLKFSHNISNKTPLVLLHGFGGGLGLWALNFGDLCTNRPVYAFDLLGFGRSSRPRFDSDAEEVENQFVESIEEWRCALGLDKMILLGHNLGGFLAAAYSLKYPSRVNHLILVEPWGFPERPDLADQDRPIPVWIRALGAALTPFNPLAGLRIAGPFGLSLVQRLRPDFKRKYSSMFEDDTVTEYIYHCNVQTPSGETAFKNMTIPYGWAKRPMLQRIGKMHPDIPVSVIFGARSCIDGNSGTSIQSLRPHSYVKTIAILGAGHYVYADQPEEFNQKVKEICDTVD
ABHD5-PLIN5 conf: ABHD5-PLIN5 interaction inhibition, confirmed; shares compounds with ABHD5 PLIN5 PPI; inhibition, % at 4 µM; 2,200 tested, 67% active; biochemical ABHD5-PLIN5 interaction, luminescence; in the data active = inhibition above about 23%
HNF4 counter: active in HNF4 split-luciferase counter-screen for ABHD5-PLIN5 inhibitors. shares compounds with ABHD5 PLIN5 PPI. HNF4 dimerization, luminescence, biochemical. inhibition, % at 4 µM. 2,200 tested, 77% active. AID 651674;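 active = mean inhibition across replicate wells exceeding the computed hit threshold, cut at about 13% in these data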;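 also: light from luciferase halves that rejoin when HNF4 fusion proteins dimerize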
Hits are given with their value.

Cc1ccc(-c2oc3ncnc(N)c3c2-c2ccc(C)cc2)cc1 was read as Rpn11 inh inactive, Rin1 Abl inh inactive, NadD block inactive, ABHD5 PLIN5 PPI 24, ABHD5-PLIN5 conf inactive and HNF4 counter inactive.
Cn1c(SCC(=O)Nc2ccc(Cl)cc2)nnc1C1CC1 was read as Rpn11 inh inactive, Rin1 Abl inh inactive, XiGFP reactiv inactive, NadD block inactive and ABHD5 PLIN5 PPI inactive.
Screening O=C(/C=C/c1ccc(O)c(O)c1)c1ccc(S(=O)(=O)N2CCCCCC2)cc1 returned Rpn11 inh inactive, Rin1 Abl inh inactive, XiGFP reactiv inactive, NadD block inactive, ABHD5 PLIN5 PPI 32.0, ABHD5-PLIN5 conf 69.6 and HNF4 counter 67.5.
CCC(=O)OCCNc1cc(Sc2nc3ccccc3[nH]2)c2nonc2c1[N+](=O)[O-] was read as Rpn11 inh inactive, Rin1 Abl inh inactive, XiGFP reactiv 16.2, NadD block inactive, ABHD5 PLIN5 PPI 42.7, ABHD5-PLIN5 conf 63.2 and HNF4 counter 111.2.
CNC(=O)c1ccc(S(=O)(=O)c2ccc(Cl)cc2)c(NC(C)=O)c1 was read as Rpn11 inh inactive, Rin1 Abl inh inactive, XiGFP reactiv inactive, NadD block inactive and ABHD5 PLIN5 PPI inactive.
Screening CO[C@H]1CN(C)C(=O)c2ccc(NC(C)=O)cc2OC[C@H](C)N(Cc2ccccc2C(=O)O)C[C@@H]1C returned XiGFP reactiv inactive.
`Cc1cc(C)cc(NC(=O)/C=C/c2ccc([N+](=O)[O-])s2)c1` gave Rpn11 inh inactive, Rin1 Abl inh inactive, XiGFP reactiv inconclusive, NadD block inactive and ABHD5 PLIN5 PPI inactive.
Screening O=C(c1nnsc1S(=O)(=O)c1ccc(Cl)cc1)N1CCOCC1 returned Rpn11 inh inactive, Rin1 Abl inh inactive, XiGFP reactiv inactive, NadD block inactive, ABHD5 PLIN5 PPI 50.8, ABHD5-PLIN5 conf 72.7 and HNF4 counter 70.8.
`CN1C(=O)c2cc(NC(=O)Nc3ccccc3)ccc2OC[C@@H]2O[C@H](CC(=O)O)CC[C@H]21` gave XiGFP reactiv inactive.
Screening O=C1C=CC2C3C(=O)N(c4ccccc4)C(=O)C3C1N2Cc1ccccc1 (stereo unspecified) returned Rpn11 inh inactive, Rin1 Abl inh inactive, XiGFP reactiv inactive, NadD block inactive, ABHD5 PLIN5 PPI 90.3, ABHD5-PLIN5 conf 100.3 and HNF4 counter 103.1.
`CCOC(=O)c1ccc(NC(=O)CSc2nc3c(c(=O)n2CC)SC(C)C3)cc1` (stereo unspecified) gave Rpn11 inh inactive, Rin1 Abl inh inactive, XiGFP reactiv inactive, NadD block inactive, ABHD5 PLIN5 PPI 81.3, ABHD5-PLIN5 conf inactive and HNF4 counter inactive.
Screening COc1cc(/C=C(/C(=O)c2cccs2)c2nc3ccccc3[nH]2)cc(OC)c1O returned Rpn11 inh inactive, Rin1 Abl inh inactive, NadD block inactive, ABHD5 PLIN5 PPI 60, ABHD5-PLIN5 conf 88 and HNF4 counter 88.
Screening O=C1Nc2ccc(Cl)cc2/C1=C/C1CC=CCC1 (stereo unspecified) returned Rpn11 inh inactive, Rin1 Abl inh inactive, XiGFP reactiv inactive, NadD block inactive, ABHD5 PLIN5 PPI 30.1, ABHD5-PLIN5 conf 54.8 and HNF4 counter 38.9.
For CSC1=NC(C)(C)C=C(/C=C/c2ccc(Cl)cc2)N1 the results were Rpn11 inh inactive, Rin1 Abl inh inactive, XiGFP reactiv inactive, NadD block inactive, ABHD5 PLIN5 PPI 24, ABHD5-PLIN5 conf 45 and HNF4 counter 43.
Screening Fc1cccc(Cc2c(-c3ccco3)nc3ccc(Br)cn23)c1 returned Rpn11 inh inactive, Rin1 Abl inh inactive, XiGFP reactiv inactive, NadD block inactive, ABHD5 PLIN5 PPI 71.6, ABHD5-PLIN5 conf 43.9 and HNF4 counter 77.6.
O=C1N[C@@H](Cc2ccccc2)COCc2cn(nn2)CC[C@H]1Cc1ccccc1 was read as XiGFP reactiv inactive.
For Cc1cccc(S(=O)(=O)Nc2nc3ccccc3nc2NCc2ccco2)c1 the results were Rpn11 inh inactive, Rin1 Abl inh inactive, NadD block inactive and ABHD5 PLIN5 PPI inactive.
Screening COc1ccc(CN(C)C[C@H]2Oc3ccc(NC(=O)NC4CCCCC4)cc3CC(=O)N([C@H](C)CO)C[C@@H]2C)cc1 returned XiGFP reactiv inactive.
For Cc1ccc(NC(=O)C[C@H]2CC[C@H]3[C@@H](COc4ccc(NC(=O)C5CCCCC5)cc4C(=O)N3C)O2)cc1 the results were XiGFP reactiv inactive.
Screening COc1ccc(NC(=O)N(C)C[C@H]2OCCCC[C@@H](C)Oc3ccc(N(C)C)cc3C(=O)N([C@@H](C)CO)C[C@H]2C)cc1 returned XiGFP reactiv inactive.
`O=c1c2cc(N3CCOCC3)ccc2[nH]c(=S)n1Cc1ccco1` gave Rpn11 inh inactive, Rin1 Abl inh inactive, NadD block inactive, ABHD5 PLIN5 PPI 25.3, ABHD5-PLIN5 conf 43.3 and HNF4 counter 77.3.
Screening O=c1[nH][nH]c2c1[C@H](c1ccc(Cl)cc1)O[C@H](C1CC1)C2 returned XiGFP reactiv inactive, NadD block inactive, ABHD5 PLIN5 PPI 23, ABHD5-PLIN5 conf 38 and HNF4 counter 25.
`C=C1CCc2c([nH]c3ccc(OCC(C)C)cc23)C1=O` gave Rpn11 inh inactive, Rin1 Abl inh inactive, XiGFP reactiv inactive, NadD block inactive, ABHD5 PLIN5 PPI 41.5, ABHD5-PLIN5 conf 90.0 and HNF4 counter 72.5.
COCC(=O)Nc1ccc2c(c1)C(=O)N(C)C[C@@H](OC)[C@H](C)CN(C(=O)CN1CCOCC1)[C@H](C)CO2 was read as XiGFP reactiv inactive.
For CN1CCN(C(=O)C[C@H]2CC[C@H]3[C@@H](COC[C@H](O)CN3Cc3cccc(Cl)c3)O2)CC1 the results were XiGFP reactiv inactive.
For COc1ccc(NC(=O)Cn2nnc(C(=O)NCc3ccc4c(c3)OCO4)c2N)cc1 the results were Rpn11 inh inactive, Rin1 Abl inh inactive, XiGFP reactiv inactive, NadD block inactive and ABHD5 PLIN5 PPI inactive.
Screening CC1(C)c2ccccc2N2CC(=O)N[C@@]21/C=C/C=C/c1ccccc1 returned Rpn11 inh inactive, Rin1 Abl inh inactive, XiGFP reactiv inactive, NadD block inactive, ABHD5 PLIN5 PPI 34.3, ABHD5-PLIN5 conf inactive and HNF4 counter inactive.
`CCN(CC)CCc1nc(-c2ccccc2)no1` gave Rpn11 inh inactive, Rin1 Abl inh inactive, XiGFP reactiv inactive, NadD block inactive, ABHD5 PLIN5 PPI 56, ABHD5-PLIN5 conf 84 and HNF4 counter 43.

Assay outcomes deposited in PubChem by several laboratories.
